From PubChem
Shown is part of a subset that was picked to be rich in hits.
XBP1 UPR activ – adaptive UPR (XBP1) activation. AID 463104. hit rate 0.33% among 330,000. activation, % at 20 µM. CHO-XBP1 luciferase reporter, IRE1-XBP1 UPR activation, luminescence; percent of tunicamycin response, DMSO as zero;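 active = versus positive control, 20 µM dose yields 30% or more activation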;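 also: 100% = tunicamycin at 10 µg/mL and 0% = DMSO only wells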
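incubation = overnight seeding at 37 °C, 6 h compound treatment at 37 °C | assay system = CHO-XBP1 cells stably carrying IRE1-XBP1-driven luciferase reporter | input = 1000 cells per well | detection = luciferase luminescence | dosing = single point, 20 µM final compound, 1% DMSO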
UPR CHOP act – activators of apoptotic arm of unfolded protein response (CHOP) | hit rate 0.34% among 330,000 | activation, % at 10 µM | CHO-CHOP luciferase reporter, UPR activation, luminescence; percent of tunicamycin response over DMSO baseline;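 active = at 10 µM dose, activation of 40% or more, normalized to positive control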;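 also: 100% = tunicamycin at 10 µg/mL and 0% = DMSO alone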
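Assay system: CHO-CHOP cells, stable luciferase reporter of PERK-eIF2a-CHOP signalling / Buffer or medium: F12 plus 10% serum / Compound dosing: one dose, 10 µM in 0.5% DMSO / Times: 6 h compound treatment, 37 °C / Technique: luciferase luminescence / Read-out: % reporter activation, DMSO baseline versus tunicamycin full activation / Benchmarks: tunicamycin and DMSO controls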
CHOP inhibitor – inhibitors of CHOP induction in ER stress response; CHO-K1 CHOP-promoter luciferase, tunicamycin-induced, 15-18 h; inhibition, % at 10 µM; hit rate 3.8% among 220,000; AID 2732;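 active = compounds that reduced the stress-induced luciferase reporter signal by more than about 70% of percent inhibition, limit read from the data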;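 also: 0% = tunicamycin plus vehicle and 100% = wells without tunicamycin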
H9c2 protect – protects H9c2 cardiomyocytes from peroxide injury | AID 588492 | hit rate 0.63% among 360,000 | protection from H2O2 cell death, % at 20 µM | H2O2 injury protection, ATPLite, 2 h;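 active = compounds giving at least 50% protection of heart cells from peroxide-induced death in the single-dose screen, raw or plate-pattern-corrected value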;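 also: 0% = DMSO wells with peroxide and 100% = DMSO wells without peroxide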
hiPSC survival – increases survival of single human iPS cells. hiPSC single-cell survival, ATPlite luminescence; 100% = ROCK inhibitor wells, 0% = DMSO. survival enhancement, % at 20 µM. hit rate 0.044% among 360,000. AID 602274; in the data active = survival enhancement above about 18%;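 also: cells exposed to compounds for 16 hours before the ATP read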
UPR CHOP confirm – apoptotic UPR (CHOP) activation, confirmed. hit rate 64% among 1,000. activation, % at 10 µM. CHO-CHOP cells, CHOP-luciferase reporter luminescence; percent of tunicamycin response, DMSO as zero. shares compounds with UPR CHOP act; in the data active = activation above about 33%;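 also: 0% = DMSO wells and 100% = tunicamycin 10 µg/mL wells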
XBP1 UPR conf – confirmation of adaptive unfolded protein response (XBP1) activators | CHO-XBP1 IRE1-XBP1 luciferase reporter, luminescence | shares compounds with XBP1 UPR activ | hit rate 63% among 1,000 | activation, % at 20 µM;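 active = reporter signal at least 30% of the positive control's activation in two or more of four replicate wells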;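 also: plate controls were DMSO negative control for no effect and tunicamycin 10 µg/mL positive control for full effect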
* = called active by the depositor.

FC(F)(F)c1nnc2c(Sc3ccccc3)nc3ccc(Cl)cc3n12 was read as XBP1 UPR activ 115.4*, UPR CHOP act 233.4*, CHOP inhibitor -104.0, H9c2 protect -10.1, hiPSC survival -5.4, UPR CHOP confirm 151.9* and XBP1 UPR conf 124.0*.
For O=C(NC(=S)Nc1ccc(NC(=O)c2cccs2)cc1)c1cc2ccccc2o1 the results were XBP1 UPR activ 120.6*, UPR CHOP act 56.7*, CHOP inhibitor 75.8*, H9c2 protect 9.9, hiPSC survival -0.4, UPR CHOP confirm 46.4* and XBP1 UPR conf 106.3*.
O=C1c2ccccc2C(=O)N1/N=C/c1ccc(O)c(O)c1 was read as XBP1 UPR activ 72.0*, UPR CHOP act 53.9*, CHOP inhibitor 70.1*, H9c2 protect 62.3*, hiPSC survival 0.4, UPR CHOP confirm 18.3 and XBP1 UPR conf 37.2*.
O=C(OCC1CCC=CO1)C1CCC=CO1 (stereo not given) was read as H9c2 protect 0.9 and hiPSC survival -0.6.
`COc1ccc2nc(/C(C#N)=C\c3ccc(Oc4ccc([N+](=O)[O-])cn4)cc3)[nH]c2c1` gave XBP1 UPR activ 181.6*, UPR CHOP act 98.4*, CHOP inhibitor 70.9*, H9c2 protect -2.0, hiPSC survival 0.1, UPR CHOP confirm 24.1 and XBP1 UPR conf 36.6*.
COc1ccc2c(c1)N(C)/C(=C1/SC(=NCc3ccccc3)N(c3ccccc3)C1=O)S2 was read as XBP1 UPR activ 8.7, UPR CHOP act 0.0, CHOP inhibitor 33.5, H9c2 protect 5.4 and hiPSC survival -1.1.
`COc1ccc(-c2cn(-c3ccc(C)cc3)c(=O)n2CC(=O)Nc2ccc(OC)cc2OC)cc1` gave XBP1 UPR activ 0.3, UPR CHOP act 2.7, CHOP inhibitor -6.1, H9c2 protect 12.8 and hiPSC survival -1.0.
For Cc1sc(NC(=O)c2cc(-c3ccc(Cl)cc3)nc3ccccc23)c(C(N)=O)c1C the results were XBP1 UPR activ 198.5*, UPR CHOP act 106.5*, CHOP inhibitor -24.7, H9c2 protect -6.2, hiPSC survival 0.7, UPR CHOP confirm 84.8* and XBP1 UPR conf 182.6*.
For CCOC(=O)c1c(NC(C)=O)sc2c1CCC(C=O)=C2Sc1ccccc1 the results were XBP1 UPR activ 64.3*, UPR CHOP act 294.5*, CHOP inhibitor -13.7, H9c2 protect 0.1, hiPSC survival 0.2, UPR CHOP confirm 632.2* and XBP1 UPR conf 11.9.
For O=S(=O)(c1ccccc1F)N1CCc2ccccc2C1 the results were XBP1 UPR activ -2.4, UPR CHOP act 1.5, H9c2 protect -0.1 and hiPSC survival -0.2.
`O=C(Nc1cccc(Cl)c1)c1nc[nH]c1C(=O)NCCN(CCNC(=O)c1[nH]cnc1C(=O)Nc1cccc(Cl)c1)CCNC(=O)c1[nH]cnc1C(=O)Nc1cccc(Cl)c1` gave XBP1 UPR activ -2.3, UPR CHOP act 2.1, H9c2 protect 28.5 and hiPSC survival -3.6.
For C#CCn1c(=NC(=O)c2ccc(S(=O)(=O)N3CCc4ccccc4C3)cc2)sc2cc(S(N)(=O)=O)ccc21 the results were XBP1 UPR activ 57.7*, UPR CHOP act 81.9*, CHOP inhibitor 109.6*, H9c2 protect 0.6, hiPSC survival 0.2, UPR CHOP confirm 19.7 and XBP1 UPR conf 82.9*.
CC(c1ccccc1)C(OC(=O)c1cccc([N+](=O)[O-])c1C(=O)O)c1ccccc1 (stereo not given) was read as H9c2 protect 3.2 and hiPSC survival -1.2.
`COc1ccc(N(C(=O)c2ccncc2)S(=O)(=O)c2cccs2)cc1` gave XBP1 UPR activ -2.2, UPR CHOP act -1.3, CHOP inhibitor -2.4, H9c2 protect 30.0 and hiPSC survival -0.5.
COc1cc(SC#N)ccc1N=Cc1c(C)[nH]n(-c2ccc(C)c(C)c2)c1=O was read as XBP1 UPR activ 53.6*, UPR CHOP act 68.0*, CHOP inhibitor 107.5*, H9c2 protect -11.0, hiPSC survival 4.8, UPR CHOP confirm 39.3* and XBP1 UPR conf 73.3*.
